Rows were chosen to be rich in hits. Some 3.3% of all compounds tested hit in one or more screens of this group.
SENP6 block: SENP6 protease inhibitors, primary screen, biochemical, luminescence, uHTS; hit rate 1.8% among 330,000; AID 2599, 2010; Sentrin-specific protease 6 (Homo sapiens), Q9GZR1; inhibition, % at 10 µM; Recombinant SENP6 catalytic domain, aminoluciferin luminescence;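 active means inhibition above about 50% at the single tested dose, limit read from the data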;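 further: plate controls were DMSO wells with enzyme for no effect and DMSO wells lacking enzyme for full effect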
SENP1 inh: human SENP1 catalytic domain inhibitors, primary screen, biochemical, FRET, uHTS | inhibition, % at 10 µM | Sentrin-specific protease 1 (Homo sapiens), Q9P0U3 | recombinant SENP1 catalytic domain, CyPet-SUMO1-YPet FRET cleavage | AID 624204, 2012 | hit rate 0.21% among 360,000;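 active means inhibition at least 30% at 10 µM, raw YFP signal under a set limit, fluorescence ratio 0.5 to 1.5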;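 further: 0% = enzyme with DMSO and 100% = no enzyme wells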
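Compound: 10 µM single point, 0.5% DMSO; Test system: hSENP1 catalytic domain, recombinant; Timing: 50 min reaction at room temperature; Technique: FRET, CFP and YFP emission; Control set: no-enzyme wells low, DMSO-plus-enzyme wells high control.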
SENP7 inh: SENP7 protease inhibitors, primary screen, biochemical, luminescence, uHTS. hit rate 1.5% among 330,000. Sentrin-specific protease 7 (Homo sapiens), Q9BQF6. inhibition, % at 5 µM. recombinant SENP7, Z-RLRGG-aminoluciferin luminescence, 40 min. AID 434973, 2010;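 active means inhibition above about 50% at the single test dose, limit read from the data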;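 further: plate controls were DMSO with enzyme for no effect and no enzyme buffer wells for full effect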
SENP8 block-1: human SENP8 protease inhibitors, primary screen, biochemical, fluorescence, Nedd8 protein substrate, uHTS | Sentrin-specific protease 8 (Homo sapiens), Q96LD8 | recombinant SENP8 | inhibition, % at 20 µM | hit rate 0.64% among 360,000 | AID 602440, 2012; in the data active means inhibition mostly above about 40%, no sharp cut-off; inactive means mostly below about 27%
CendR NRP1 mod: modulators of CendR peptide binding to NRP-1, primary screen, biochemical, fluorescence polarization, uHTS. hit rate 0.85% among 360,000. FAM-RPARPAR peptide binding to NRP-1. Neuropilin-1 (Homo sapiens), O14786. inhibition, % at 25 µM. AID 602438, 2012;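 active means inhibition or corrected inhibition above about 18%, plus a signal ratio from 0.5 to 1.5, limit read from the data, passing the limit was not always enough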
Target sequence (O14786 whole entry, looked up): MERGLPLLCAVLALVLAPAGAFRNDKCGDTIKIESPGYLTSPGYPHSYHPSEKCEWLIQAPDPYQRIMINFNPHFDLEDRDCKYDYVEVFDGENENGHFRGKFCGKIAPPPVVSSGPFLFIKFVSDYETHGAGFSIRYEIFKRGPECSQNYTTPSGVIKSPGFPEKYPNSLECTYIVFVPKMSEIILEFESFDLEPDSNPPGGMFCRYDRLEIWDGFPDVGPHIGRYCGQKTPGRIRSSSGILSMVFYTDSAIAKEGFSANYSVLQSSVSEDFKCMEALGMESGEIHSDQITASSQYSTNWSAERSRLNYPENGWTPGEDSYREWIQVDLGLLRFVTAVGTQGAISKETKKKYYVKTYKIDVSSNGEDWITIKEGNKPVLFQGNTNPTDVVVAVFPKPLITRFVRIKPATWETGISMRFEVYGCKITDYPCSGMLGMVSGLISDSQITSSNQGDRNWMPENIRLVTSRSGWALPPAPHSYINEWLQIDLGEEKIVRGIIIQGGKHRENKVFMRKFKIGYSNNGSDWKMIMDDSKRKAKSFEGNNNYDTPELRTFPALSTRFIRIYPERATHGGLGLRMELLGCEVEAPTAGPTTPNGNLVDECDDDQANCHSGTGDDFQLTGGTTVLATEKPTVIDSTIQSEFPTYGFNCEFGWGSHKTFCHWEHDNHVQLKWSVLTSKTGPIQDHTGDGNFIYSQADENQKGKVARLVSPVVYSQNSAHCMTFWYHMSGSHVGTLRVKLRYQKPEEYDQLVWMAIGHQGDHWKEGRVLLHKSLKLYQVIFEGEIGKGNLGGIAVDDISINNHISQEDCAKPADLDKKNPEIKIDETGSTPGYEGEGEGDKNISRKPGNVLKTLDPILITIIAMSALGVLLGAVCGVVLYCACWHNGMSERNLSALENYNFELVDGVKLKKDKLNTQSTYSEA
SENP8 block-2: SENP8 protease inhibitors, primary screen, biochemical, luminescence | Sentrin-specific protease 8 (Homo sapiens), Q96LD8 | purified SENP8, Z-RLRGG-aminoluciferin cleavage | inhibition, % at 10 µM | hit rate 1.2% among 330,000; in the data active means inhibition above about 50%
SENP8 confirm: SENP8 protease inhibitors, retest, confirmation, biochemical, luminescence, single concentration. shares compounds with SENP7 inh. AID 488912, 2010. hit rate 40% among 6,200. inhibition, % at 12.5 µM. Recombinant SENP8, Z-RLRGG-aminoluciferin luminescence, 60 min;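 active means mean inhibition across replicates above about 50%, limit read from the data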
SENP6 confirm: SENP6 protease inhibitors, confirmation, biochemical, luminescence, single concentration | shares compounds with SENP7 inh | recombinant SENP6, Z-RLRGG-aminoluciferin luminescence | inhibition, % at 12.5 µM | hit rate 58% among 6,200 | AID 488915, 2010
SENP7 conf: SENP7 protease inhibitors, retest, confirmation, biochemical, luminescence, single concentration; hit rate 69% among 6,200; inhibition, % at 12.5 µM; recombinant SENP7, Z-RLRGG-aminoluciferin luminescence, 40 min; shares compounds with SENP7 inh
Casp3 select: caspase-3 protease inhibitors, confirmation, selectivity assay for SENP inhibitor project, biochemical, single concentration; purified caspase-3, Z-DEVD-aminoluciferin luminescence, 60 min; shares compounds with SENP7 inh; hit rate 60% among 6,200; inhibition, % at 12.5 µM;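 active means mean inhibition above about 50%, limit read from the data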;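 further: plate controls were enzyme with DMSO for no effect and wells without caspase-3 for full effect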
Luc interf: interferes with luciferase luminescence in SENP counter-screen; shares compounds with SENP7 inh; Pre-incubated SENP8/Z-RLRGG-aminoluciferin, luciferase luminescence interference; inhibition, % at 12.5 µM; hit rate 39% among 6,200; AID 488919;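 active means mean inhibition above about 50% when retested at one dose, limit read from the data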;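 further: plate controls were DMSO wells with completed reaction for no effect and substrate without enzyme for full effect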
An asterisk follows results filed as active; i = inactive; . = no result shown.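 How the source made its calls, unless noted: active means mean inhibition above about 50% in the one-dose retest (limit read from the data); inactive means the rest.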

SMILES | SENP6 block | SENP1 inh | SENP7 inh | SENP8 block-1 | CendR NRP1 mod | SENP8 block-2 | SENP8 confirm | SENP6 confirm | SENP7 conf | Casp3 select | Luc interf
Clc1ccc(-n2nnc(-c3nccs3)n2)cc1Cl | 82* | 1 | 82* | 8 | -5 | 72* | 24 | 44 | 60* | 68* | -5
CCC(=O)Nc1nc(C)c(-c2csc(Nc3ccccn3)n2)s1 | 23 | -1 | 44 | -214 | -4 | 59* | 52* | 69* | 86* | 30 | 58*
Cc1cc(Nc2ccc(F)cc2)c2ccccc2n1 | . | -4 | . | -64 | 0 | . | . | . | . | . | .
O=C(O)c1cccc(COc2cccc3ccccc23)c1 | 97* | 0 | 96* | 17 | 7 | 97* | 98* | 100* | 103* | 84* | 99*
CCOC(=O)c1ccc(-c2ccc3c(=O)c4ccccc4n(C)c3c2)cc1F | -8 | -30 | 13 | -474 | -28 | 2 | . | . | . | . | .
c1ccc(-c2cc3ccccc3cn2)cc1 | 84* | -3 | 91* | -29 | -11 | 82* | 65* | 85* | 96* | 77* | 39
Cc1ccc(C=C2C=C(c3ccccc3)OC2=O)cc1 | . | -77 | . | -25 | -6 | . | . | . | . | . | .
CCOc1ccc(NC(=O)COC(=O)c2c[nH]c3ccccc23)cc1 | . | 2 | . | 24 | 6 | . | . | . | . | . | .
CC1(C)C(=Cc2ccccc2)C(=O)c2ccccc21 | . | 1 | . | 16 | -6 | . | . | . | . | . | .
O=C(c1ccccc1)c1cnc(Nc2ccccc2Cl)s1 | 75* | -19 | 54* | -276 | -5 | 49 | 73* | 76* | 87* | 47 | 53*
NC(=O)c1ccccc1NC(=O)/C=C/c1c(Cl)cccc1Cl | 53* | 1 | 45 | 3 | -8 | -7 | -14 | -8 | 86* | 42 | 4
O=C(Nc1ccc(Cl)cc1)c1ccc2c(c1)OCO2 | 73* | 0 | 76* | 22 | -5 | 37 | 37 | 54* | 88* | 74* | 18
O=C1CN(C(=O)N[C@@H](Cc2ccccc2)C(=O)N[C@@H](Cc2ccccc2)C(=O)O)c2ccccc2N1 | -2 | 3 | 4 | 16 | -2 | -3 | . | . | . | . | .
Oc1c(Br)cc(Br)c2cccnc12 | . | 3 | . | 19 | 1 | . | . | . | . | . | .
Cc1ccc(C2=Nc3ccccc3N=C(C(Cl)Cl)C2)cc1 | 84* | -83 | 58* | -65 | -12 | 69* | 38 | 37 | 72* | 86* | 80*
CCCCN(C)C(=O)c1sc(=O)n(Cc2ccccc2C#N)c1C | . | 3 | . | 1 | 5 | . | . | . | . | . | .
CC1(C)N=C(N)N=C(N)N1c1ccc(OCC(=O)N2CCOCC2)c(Cl)c1 | . | 2 | . | 5 | 6 | . | . | . | . | . | .
O=C(/C=C/c1ccco1)N1CCc2ccccc21 | 93* | -2 | 91* | 13 | -6 | 91* | -1 | 96* | 102* | 97* | 94*
CSc1ccc(NC(=O)Nc2cc(C)ccn2)cc1 | 49 | 0 | 78* | 18 | 4 | 29 | 13 | 30 | 31 | 35 | 11
c1ccc(-c2ccc(-c3cn4c(n3)CCC4)cc2)cc1 | 87* | 1 | 73* | -444 | 4 | 69* | 80* | 80* | 95* | 66* | 60*
Cc1ccc(Cn2cc(/C=N/Nc3ccc([N+](=O)[O-])cn3)c3ccccc32)cc1 | -5 | -23 | 8 | 24 | -97 | 7 | . | . | . | . | .
Cc1cccc(C)c1NC(=O)C1(C)CSCC(=O)N1C1CCN(Cc2ccccc2)CC1 (configuration not stated) | . | -2 | . | 24 | -70 | . | . | . | . | . | .
O=C(Nc1ccccn1)c1sc2cccc(F)c2c1Cl | -18 | -1 | 90* | -1 | 12 | 7 | 9 | 13 | 3 | 6 | -1
O=[N+]([O-])c1ccc(/C=N/n2cnc3ccccc32)s1 | 73* | -10 | 34 | 36 | 50 | 2 | 15 | 25 | 16 | 2 | 0
NC(COCc1ccccc1)c1csc(Nc2ccc(C(=O)c3ccccc3)cc2)n1 (configuration not stated) | . | -5 | . | -421 | 4 | . | . | . | . | . | .
SMILES | SENP6 block | SENP1 inh | SENP7 inh | SENP8 block-1 | CendR NRP1 mod | SENP8 block-2 | SENP8 confirm | SENP6 confirm | SENP7 conf | Casp3 select | Luc interf
CCc1nc2ccc(C(=O)NCCCn3ccnc3)cn2c1N(C)Cc1ccc(Cl)cc1 | . | -9 | . | -24 | -4 | . | . | . | . | . | .
Cc1cc2nc(-c3ccc(Cl)cc3)c(Cc3ccsc3)n2c(C)c1Br | . | 12 | . | -2 | -4 | . | . | . | . | . | .
O=C(Nc1ccc(Cl)cc1)Nc1cccc2nsnc12 | 92* | -27 | 94* | -84 | -8 | 91* | -13 | 91* | 88* | 82* | 47
O=C(Nc1cccnc1)c1cc(-c2ccc(Cl)cc2)on1 | 60* | 0 | 86* | 28 | -8 | 29 | 29 | 31 | 67* | 56* | 24
COc1ccc(NC(=O)/C=C/C(=O)O)c([N+](=O)[O-])c1 | 4 | 3 | -6 | 17 | 7 | 2 | . | . | . | . | .
CSc1nc2ccc(NC(=O)c3ccc(=O)n(C)n3)cc2s1 | 92* | 2 | 84* | 5 | 2 | 71* | -4 | 31 | 61* | 55* | 26
COc1cccc2c(=O)c3c([nH]c12)OC(C)(C)C3 | -8 | 1 | 6 | 0 | -2 | 1 | . | . | . | . | .
NNc1nc(-c2ccccc2)nc2sc3c(c12)CCCC3 | 79* | -3 | 80* | -150 | -6 | 66* | -7 | 12 | 20 | 16 | 16
